What was measured:
[1] = Antioxidant activity assessed as inhibition of ferrous chloride-induced lipid peroxidation in […] labelled SLPC large unilamellar vesicle measured over 21 mins by fluorescence assay; assay type: functional
Outline: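 Vesicle model: large unilamellar vesicles carrying the fluorescent probe 3-[p-(6-phenyl)-1,3,5-hexatrienyl]phenylpropionic acid. Lipid peroxidation was followed by the emitted fluorescence on a fluorometer. Values are 50% inhibitory concentrations, expressed as mean ± SEM (n = 2).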

[2] = Antioxidant activity assessed as redox reaction between compound and MTT in DMSO measured after 6 hrs; assay type: functional
Outline: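 Reduction of MTT to formazan was read on a microplate reader. Results are reported as 50% inhibitory concentrations, mean ± SEM (n = 2).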

[3] = target: T1, Prostaglandin G/H synthase 1 (Ovis aries, UniProt P05979); test: Inhibition of ovine COX1 using arachidonic acid as substrate pretreated for 3 mins followed by substrate addition measured immediately
T1 sequence (P05979 whole entry): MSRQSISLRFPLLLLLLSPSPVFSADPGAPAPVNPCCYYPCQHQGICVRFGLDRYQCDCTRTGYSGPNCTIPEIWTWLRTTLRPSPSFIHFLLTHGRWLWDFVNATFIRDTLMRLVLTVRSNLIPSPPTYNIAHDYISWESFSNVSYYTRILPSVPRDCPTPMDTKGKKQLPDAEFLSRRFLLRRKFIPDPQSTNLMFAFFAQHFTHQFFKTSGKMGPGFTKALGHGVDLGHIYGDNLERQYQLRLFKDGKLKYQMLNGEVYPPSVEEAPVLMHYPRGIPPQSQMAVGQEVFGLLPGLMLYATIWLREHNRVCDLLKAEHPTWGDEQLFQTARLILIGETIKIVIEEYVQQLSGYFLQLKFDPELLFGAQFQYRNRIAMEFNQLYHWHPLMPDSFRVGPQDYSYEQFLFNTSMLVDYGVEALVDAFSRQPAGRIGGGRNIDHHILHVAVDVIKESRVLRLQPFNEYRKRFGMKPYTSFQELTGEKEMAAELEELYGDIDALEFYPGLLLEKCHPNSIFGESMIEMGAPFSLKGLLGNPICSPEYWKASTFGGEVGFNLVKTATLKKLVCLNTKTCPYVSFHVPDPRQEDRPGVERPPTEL
Outline: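 COX-1 enzyme was prepared in-house from ram seminal vesicles. Activity was monitored in a micro oxygen chamber using an oxygen electrode attached to a biological oxygen monitor.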

[4] = target: T2, Prostaglandin G/H synthase 2 (Homo sapiens, UniProt P35354); test: Inhibition of human COX2 expressed in insect cells using arachidonic acid as substrate pretreated for 3 mins followed by substrate addition measured immediately; assay type: cell-based
T2 sequence (P35354 whole entry): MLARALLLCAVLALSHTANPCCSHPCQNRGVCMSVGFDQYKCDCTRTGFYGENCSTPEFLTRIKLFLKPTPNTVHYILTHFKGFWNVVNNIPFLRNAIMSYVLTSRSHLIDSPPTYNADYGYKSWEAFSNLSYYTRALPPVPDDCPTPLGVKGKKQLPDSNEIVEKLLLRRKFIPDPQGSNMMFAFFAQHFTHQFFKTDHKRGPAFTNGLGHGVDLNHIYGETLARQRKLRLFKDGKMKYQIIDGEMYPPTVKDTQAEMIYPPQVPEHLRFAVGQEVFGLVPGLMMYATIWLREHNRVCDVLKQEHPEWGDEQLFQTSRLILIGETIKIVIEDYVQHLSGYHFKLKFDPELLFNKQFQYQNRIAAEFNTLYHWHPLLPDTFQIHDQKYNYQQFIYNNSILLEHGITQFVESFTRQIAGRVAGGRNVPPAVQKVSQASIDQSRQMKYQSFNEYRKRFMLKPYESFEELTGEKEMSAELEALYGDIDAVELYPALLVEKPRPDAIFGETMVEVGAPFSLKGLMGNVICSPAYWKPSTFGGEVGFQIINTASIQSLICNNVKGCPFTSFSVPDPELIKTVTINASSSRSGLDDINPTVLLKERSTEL

Row | SMILES | IC50 [1] | IC50 [2] | IC50 ([4]; read-out: IC50) | further results
1 | O=C(O)C(O)Cc1ccccc1 (centres undefined) | 161 µM | – | – | –
2 | CC(=O)OC1C2OC(CC(C)=CC2=O)C1(O)C=C(C)C (centres undefined) | 114 µM | 67.1 µM | – | IC50 [3]: Not Active; IC50 [4]: Not Active
3 | CCC(C)C(C(=O)O)N(C(=O)C(N)CC(C)C)C(C(=O)O)C(C)CC (centres undefined) | 43 µM | 48.6 µM | 34.6 µM | IC50 [3]: Not Active
4 | COc1ccc2ccc(=O)oc2c1C/C=C(\C)COC(=O)CC(C)C | 86.1 µM | 128 µM | 56.4 µM | IC50 ([3]; read-out: IC50): 47.7 µM
5 | COc1ccc2ccc(=O)oc2c1C/C=C(\C)COC(=O)C=C(C)C | 62.6 µM | 122 µM | 45.3 µM | IC50 ([3]; read-out: IC50): 36.8 µM
6 | O=C1O[C@H]([C@@H](O)CO)C(O)=C1O [ASCORBIC ACID] | – | 142 µM | – | –
7 | CC(=O)Oc1ccccc1C(=O)O [ASPIRIN] | – | – | – | IC50 [4]: Not Active
8 | Cc1cc(C(C)(C)C)c(O)c(C(C)(C)C)c1 [BUTYLATED HYDROXYTOLUENE] | 6.9 µM | – | – | –
9 | CC(C)(C)c1cc(O)ccc1O [E319] | 10 µM | 150 µM | – | –
10 | CC(C)=CCOc1c2ccoc2cc2oc(=O)ccc12 [ISOIMPERATORIN] | 63.7 µM | – | – | –
11 | O=C(O)CC(O)C(=O)O (centres undefined) [MALIC ACID] | 97.7 µM | – | – | –
12 | COc1ccc2cc([C@H](C)C(=O)O)ccc2c1 [NAPROXEN] | – | – | 52.2 µM | –
13 | COc1ccc2ccc(=O)oc2c1CC=C(C)C [OSTHOLE] | 120 µM | – | 81.1 µM | IC50 ([3]; read-out: IC50): 52.5 µM
14 | CC1(C)O[C@H]1COc1c2ccoc2cc2oc(=O)ccc12 [OXYPEUCEDANIN] | 74.8 µM | – | – | –
